One data set deals with West Nile virus. In words: Antiviral activity against West Nile virus infected in BHK-WII RepRen1B cells assessed as inhibition of viral replication at 10 uM after 3 days by luciferase reporter gene assay relative to control. The format is functional. The following applies: for inhibition at 10 µM: 72 h. In outline: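 Compound (DMSO, 10 μM final) added next day in triplicate; lycorine 1 μM served as control inhibitor. Three days on, live-cell Renilla substrate (1:1000 in phenol-red-free DME, 10% FBS) replaced medium. Luminescence measured; triplicate means compared with DMSO-alone wells.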

Data set [1] in a line: Cytotoxicity against BHK cells infected with West Nile virus replicon assessed as cell viability at 10 uM after 3 days by CellTiter 96 aqueous one solution cell proliferation assay relative to control. Particulars: hamster; for Activity: bhk, 72 h, 10 µM. The format is cell-based, Mesocricetus auratus. The method in brief:
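WNV replicon BHK cells, about 3 × 10^3/well, plated without antibiotic selection; next day compound in DMSO (10 μM final for screening, or eight serial dilutions), 3 days at 37°C, 5% CO2. Tetrazolium reagent, absorbance 450 nm, triplicate means versus DMSO wells; CC50 = 50% reduction in proliferation; CC50s mean ± SD of two experiments, top dose 200 μM.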

A further data set concerns Dengue virus. The data set can be described thus: Antiviral activity against Dengue virus infected in BHK pD2-hRucPac-2ATG cells assessed as inhibition of viral replication at 10 uM after 3 days by luciferase reporter gene assay relative to control. The format is functional. Particulars: for inhibition at 10 µM: 72 h. In outline: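 Renilla luciferase-bearing DENV subgenomic replicon BHK cells, kept on 3 μg/mL puromycin, seeded at 1.5 × 10^3/well without selection. Next day, 10 μM final compound in DMSO added to triplicate wells; MPA 1 μM as control inhibitor. After 3 days, medium swapped for live-cell Renilla substrate (1:1000, phenol-red-free DME, 10% FBS). Luminescence read; triplicate mean compared with DMSO-only wells.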

Data set [2] can be described thus: Cytotoxicity against BHK cells infected with Dengue virus replicon assessed as cell viability at 10 uM after 3 days by CellTiter 96 aqueous one solution cell proliferation assay relative to control. The format is cell-based, Mesocricetus auratus. The following applies: hamster; for Activity: bhk, 72 h, 10 µM. In outline: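 DENV replicon BHK cells, 1.5 × 10^3/well, plated without antibiotic selection; next day compound in DMSO (10 μM final for screening, or eight serial dilutions), 3 days at 37°C, 5% CO2. Tetrazolium (MTS-type) reagent, absorbance 450 nm, triplicate means versus DMSO wells; CC50 = 50% reduction in proliferation; CC50s mean ± SD of two experiments, top dose 200 μM.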

In data set [3] the test system is Human immunodeficiency virus 1. The data set can be described thus: Antiviral activity against HIV1. The format is functional, organism-based.
For data set [4], the target named is Human immunodeficiency virus type 1 reverse transcriptase (Human immunodeficiency virus 1) (UniProt Q72547). In words: Inhibition of HIV1 reverse transcriptase.
In data set [5] the test system is unidentified influenza virus. The data set can be described thus: Antiviral activity against Influenzae virus. The format is functional, organism-based.
A further data set deals with Human betaherpesvirus 5. In words: Antiviral activity against Human cytomegalovirus. The format is functional, organism-based.
For the next data set, the system named is Hepatitis C virus. In words: Antiviral activity against HCV. The format is functional, organism-based. The following applies: Hepacivirus hominis.

Data on 28 molecules can be found in ChEMBL document CHEMBL3576816, “5'-Silylated 3'-1,2,3-triazolyl Thymidine Analogues as Inhibitors of West Nile Virus and Dengue Virus” (J Med Chem, 2015).

Activity calls are given as the source filed them. The rule behind the calls is not given here.

Turning to `COc1ccc2cc(-c3cnnn3[C@H]3C[C@H](n4cc(C)c(=O)[nH]c4=O)O[C@@H]3CO)ccc2c1`, the inhibition at 10 µM with West Nile virus was 7.4%; in the data set on Dengue virus, 0%. Further, the Activity in data set [1] and in [2] was 100% throughout.

With `Cc1cn([C@H]2C[C@H](N3C(=O)CSC3c3c4ccccc4cc4ccccc34)[C@@H](CO)O2)c(=O)[nH]c1=O` (mixture of isomers), the results for the inhibition at 10 µM in the data set with West Nile virus and in the data set on Dengue virus were 12% and 0%, respectively. Besides, the figures for the Activity in [1] and in data set [2] were 100% and 96%, respectively.

On to `Cc1cn([C@H]2C[C@H](n3nncc3C3CC3)[C@@H](CO)O2)c(=O)[nH]c1=O`, for which the figures for the inhibition at 10 µM in the data set with West Nile virus and in the data set with Dengue virus were 0% and 4.7%, respectively. Also, the Activity in [1] was 97%; in data set [2], 100%.

In the case of `Cc1cn([C@H]2C[C@H](NC(=O)c3ccc4ccccc4c3)[C@@H](CO)O2)c(=O)[nH]c1=O`, the inhibition at 10 µM in the data set with West Nile virus came to 0%; in the data set with Dengue virus, 45%. For the same molecule, the values for the Activity in data set [1] and in [2] were 92% and 97%, respectively.

With `Cc1cn([C@H]2C[C@H](N3C(=O)CSC3c3ccc4[nH]ccc4c3)[C@@H](CO)O2)c(=O)[nH]c1=O` (mixture of isomers), the inhibition at 10 µM in the data set with West Nile virus amounted to 9.7%; in the data set on Dengue virus it was 13%. The figures for the Activity in data set [1] and in data set [2] were 100% and 95%, respectively.

In the case of `Cc1cn([C@H]2C[C@H](n3nncc3COc3ccccc3)[C@@H](CO)O2)c(=O)[nH]c1=O`, the inhibition at 10 µM with West Nile virus and in the data set on Dengue virus was 0% each time. Also, the Activity in data set [1] is listed as 96%; in data set [2], 100%.

As to `Cc1cn([C@H]2C[C@H](N=[N+]=[N-])[C@@H](CO[Si](C)(C)C(C)(C)C)O2)c(=O)[nH]c1=O`, the figures for the inhibition at 10 µM in the data set with West Nile virus and in the data set on Dengue virus were 17% and 3.6%, respectively. In addition, the Activity in data set [1] came out at 96%; in data set [2], 87%.

In the case of `COC[C@H]1O[C@@H](n2cc(C)c(=O)n(C)c2=O)C[C@@H]1n1nncc1-c1ccc2cc(OC)ccc2c1`, the inhibition at 10 µM with West Nile virus and in the data set on Dengue virus was 0% throughout. In addition, the Activity in data set [1] and in data set [2] was 100% in each case.

`COc1ccc(C(OC[C@H]2O[C@@H](n3cc(C)c(=O)[nH]c3=O)C[C@@H]2n2nncc2-c2ccc3cc(OC)ccc3c2)(c2ccccc2)c2ccc(OC)cc2)cc1`: the inhibition at 10 µM in the data set with West Nile virus was 23%; with Dengue virus, 46%. The Activity in [1] and in data set [2] was 93% in each case.

As for `Cc1cn([C@H]2C[C@H](n3cc(-c4ccc(-c5ccccc5)cc4)nn3)[C@@H](CO)O2)c(=O)[nH]c1=O`, the inhibition at 10 µM was 14% with West Nile virus and 10% in the data set with Dengue virus. Moreover, the Activity in data set [1] and in [2] was 100% each time.

Regarding `COc1ccc2cc(-c3cnnn3[C@H]3C[C@H](n4cc(C)c(=O)[nH]c4=O)O[C@@H]3COC3CCCCO3)ccc2c1` (stereo not given in full), the inhibition at 10 µM with West Nile virus is 1%; in the data set with Dengue virus, 21%. For the same molecule, the figures for the Activity in data set [1] and in data set [2] were 75% and 92%, respectively.

On to `Cc1ccc(S(=O)(=O)NC(=O)N[C@H]2C[C@H](n3cc(C)c(=O)[nH]c3=O)O[C@@H]2CO[Si](C)(C)C(C)(C)C)cc1`, for which the result (in [3]; in data set [5]; in the data set on Human betaherpesvirus 5; with Hepatitis C virus) was inactive. Besides, the inhibition result in [4] is “inactive”. The inhibition result in the data set with West Nile virus and in the data set on Dengue virus was “Active” throughout.

On to `CCOCOC[C@H]1O[C@@H](n2cc(C)c(=O)[nH]c2=O)C[C@@H]1n1nncc1-c1ccc2cc(OC)ccc2c1`, for which the inhibition at 10 µM in the data set on West Nile virus worked out at 0%; in the data set on Dengue virus it was 13%. Moreover, the Activity in data set [1] turned out to be 89%; in data set [2], 95%.

As for `Cc1cn([C@H]2C[C@H](N3C(=O)CSC3c3ccccc3)[C@@H](CO)O2)c(=O)[nH]c1=O` (mixture of isomers), the inhibition at 10 µM in the data set with West Nile virus and in the data set on Dengue virus was 0% throughout. Moreover, the Activity is 99% in data set [1] and 100% in data set [2].

For the molecule `Cc1cn([C@H]2C[C@H](n3nncc3C3CCCCC3)[C@@H](CO)O2)c(=O)[nH]c1=O`, the inhibition at 10 µM in the data set on West Nile virus came out at 0%; in the data set with Dengue virus it was 10%. Moreover, the Activity in [1] and in [2] was 100% each time.

For `COc1ccc2cc(C(=O)N[C@H]3C[C@H](n4cc(C)c(=O)[nH]c4=O)O[C@@H]3CO)ccc2c1`, the inhibition at 10 µM in the data set with West Nile virus and in the data set on Dengue virus was 0% in each case. In addition, the Activity in data set [1] and in [2] was 100% in each case.

On to `Cc1cn([C@H]2C[C@H](n3nncc3-c3cc4ccccc4c4ccccc34)[C@@H](CO)O2)c(=O)[nH]c1=O`, for which the inhibition at 10 µM in the data set with West Nile virus and with Dengue virus was 0% in each case. For the same molecule, the Activity stood at 100% in [1] and 95% in data set [2].

Turning to `Cc1cn([C@H]2C[C@H](NC(=O)C(c3ccccc3)(c3ccccc3)c3ccccc3)[C@@H](CO)O2)c(=O)[nH]c1=O`, the inhibition at 10 µM in the data set with West Nile virus amounted to 0%; in the data set with Dengue virus it was 16%. Also, the Activity in [1] came to 95%; in data set [2] it was 94%.

Turning to `COc1ccc2cc(-c3cnnn3[C@H]3C[C@H](n4cc(C)c(=O)[nH]c4=O)O[C@@H]3COC(C)=O)ccc2c1`, the values for the inhibition at 10 µM in the data set with West Nile virus and in the data set on Dengue virus were 5.3% and 0%, respectively. Also, the Activity came out at 100% in data set [1] and 97% in data set [2].

Regarding `Cc1cn([C@H]2C[C@H](NC(=O)c3c[nH]c4ccccc34)[C@@H](CO)O2)c(=O)[nH]c1=O`, the inhibition at 10 µM in the data set with West Nile virus came to 0%; with Dengue virus, 4.3%. Besides, the values for the Activity in data set [1] and in data set [2] were 97% and 96%, respectively.

As for `Cc1cn([C@H]2C[C@H](n3nncc3-c3ccccc3)[C@@H](CO)O2)c(=O)[nH]c1=O`, the figures for the inhibition at 10 µM in the data set on West Nile virus and in the data set on Dengue virus were 4% and 0%, respectively. Besides, the Activity came to 99% in data set [1] and 100% in data set [2].

Regarding `Cc1cn([C@H]2C[C@H](n3cc(-c4ccc5[nH]ccc5c4)nn3)[C@@H](CO)O2)c(=O)[nH]c1=O`, the inhibition at 10 µM worked out at 0% in the data set on West Nile virus and 8.2% with Dengue virus. Further, the Activity in data set [1] and in data set [2] was 100% each time.

Turning to `Cc1cn([C@H]2C[C@H](NC(=O)c3cccc4ccccc34)[C@@H](CO)O2)c(=O)[nH]c1=O`, the inhibition at 10 µM came out at 0% in the data set with West Nile virus and 15% in the data set on Dengue virus. For the same molecule, the Activity in data set [1] is 87%; in [2] it was 98%.

For `Cc1cn([C@H]2C[C@H](n3nncc3-c3cccc4ccccc34)[C@@H](CO)O2)c(=O)[nH]c1=O`, the results for the inhibition at 10 µM with West Nile virus and with Dengue virus were 3.3% and 0%, respectively. For the same molecule, the Activity in data set [1] came to 100%; in data set [2] it was 90%.

In the case of `Cc1cn([C@H]2C[C@H](NC(=O)c3c4ccccc4cc4ccccc34)[C@@H](CO)O2)c(=O)[nH]c1=O`, the inhibition at 10 µM with West Nile virus and in the data set on Dengue virus was 0% each time. Moreover, the Activity is given as 92% in data set [1] and 95% in data set [2].

On to `Cc1cn([C@H]2C[C@H](n3nncc3-c3ccc(-c4ccccc4)cc3)[C@@H](CO)O2)c(=O)[nH]c1=O`, for which the inhibition at 10 µM in the data set with West Nile virus is 23%; with Dengue virus, 2.3%. The Activity in data set [1] is reported as 100%; in [2] it was 92%.

Turning to `Cc1cn([C@H]2C[C@H](n3nncc3-c3ccc(Oc4ccccc4)cc3)[C@@H](CO)O2)c(=O)[nH]c1=O`, the inhibition at 10 µM with West Nile virus was 9%; in the data set with Dengue virus, 0%. Also, the Activity is listed as 99% in data set [1] and 100% in [2].

Regarding `Cc1cn([C@H]2C[C@H](N=[N+]=[N-])[C@@H](CO)O2)c(=O)[nH]c1=O` [ZIDOVUDINE], the inhibition at 10 µM with West Nile virus and in the data set with Dengue virus was 0% in each case. For the same molecule, the viability at 72 h, 10 µM worked out at 83% in data set [1] (BHK cells infected with West Nile virus replicon, read-out: Activity) and 89% in [2] (BHK cells infected with Dengue virus replicon, read-out: Activity).
